According to the EternaBench riboswitch data:

System: MS2 coat protein
Assay: apparent Kd, MS2 coat protein; higher = weaker binding; RNA-MaP array; FMN 200 µM where present
In short: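 Designs were transcribed by stalled E. coli RNA polymerase on Illumina sequencing-chip clusters. They were titrated with SNAP-549-labelled MS2 coat protein from 0.7 or 1.5 nM, doubling to 3 µM, in 100 mM Tris-HCl pH 7.5, 80 mM KCl, 4 mM MgCl2, BSA, DTT, yeast tRNA and Tween-20, without and then with constant ligand. The apparent Kd is the median of filtered per-cluster fits after normalisation of green signal to red-channel RNA signal and control-cluster median Fmax.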

[1] = designed as: ON switch for flavin mononucleotide, no ligand
[2] = ligand present: flavin mononucleotide, designed as: ON switch for flavin mononucleotide
[3] = designed as: OFF switch for flavin mononucleotide, no ligand
[4] = ligand present: flavin mononucleotide, designed as: OFF switch for flavin mononucleotide

| Sequence | apparent Kd [1] | apparent Kd [2] | apparent Kd [3] | apparent Kd [4] |
| --- | --- | --- | --- | --- |
| UGGUACUAGGGAGGAUAUGGGAAUAUACAUGAGGAUCACCCAUGUUUAAGAAUGCCGAGAGGCAACUAGAAGGCCCUAGUACCU | 11.1 nM | 4.85 nM | – | – |
| UGGUACUAGGGAGGAUAUGGGAUGAUACAUGAGGAUCACCCAUGUUUAAGAAUGCCGAGAGGCAACUAGAAGGCCCUAGUACCU | 448 nM | 174 nM | – | – |
| UGGUACUAGUGAGGAUAUGGGAAGAUACAUGAGGAUCACCCAUGUUUAAGAAUGCCGAGAGGCAACUAGAAGGCCCUAGUACCU | 388 nM | 35.8 nM | – | – |
| UGGUAGUCAGGAUAUACGAACAUGUCGCCAGAUGUCAAGGUACAUGAGGAUCACCCAUGUAGAAGGGACUAGAA | – | – | 44.5 nM | 48.2 nM |
| UGGUCAUCAUCAGGAUAUUAACGUGGGCUACAUUAAGAAGGGAUAGUGGGAGAGGAAGUGAAACAUGAGGAUCACCCAUGUUGU | 13.5 nM | 11.3 nM | – | – |
| UGUAAAUUAUUAAGUAAUUAGGCGAAGGAUAUAUAACAUGAGGAUCACCCAUGUACUAAAUUGAAGUAGAAGGUUGAACAUUUC | 14.5 nM | 12.9 nM | – | – |
| UGUAAAUUAUUAAGUAAUUAGGCGAAGGAUAUAUAACAUGAGGAUCACCCAUGUACUAAAUUGAAGUAGAAGGUUGAGCAUUUC | 16.5 nM | 14.6 nM | – | – |
| UGUAAUGCUAUUGCAGAGGUUUAGAAGGAUAUACAUCGACAUGACCGUACAUGAGGAUCACCCAUGUAGAAGGUCUAACUUCGU | – | – | 5.61 nM | 5.55 nM |
| UGUACAUUAUUAAGUAAUUAGGCGAAGGAUAUAUAACAUGAGGAUCACCCAUGUACUAAAUUGAAGUAGAAGGUUGAGCAUUUC | 16.2 nM | 13.7 nM | – | – |
| UGUAGUUCAGGAUAUGAUGUUUAAUACAUGAGGAUCACCCAUGUAGAUCCUGAAUUAACAUCAGAAGGGAAUAUUU | – | – | 20.7 nM | 45.2 nM |
| UGUAUCUAGUAAGGAUAUACUAUUGAUUCAAUUGUAGAAGGUACAGACAUGAGGAUCACCCAUGUAGUUAUGGAUAUUAGAUAU | 74.1 nM | 42.3 nM | – | – |
| UGUAUGGACAGAGGAUAUACCGAUAGGAUCUACUAUCGAAUAAUCCUCACAUGAGGAUCACCCAUGUAGAAGGCUGUCCAUACU | – | – | 21.2 nM | 142 nM |
| UGUAUGGACAGAGGAUAUGCCGAUAGGAUCUACUAUCGAAGAAUCCUCACAUGAGGAUCACCCAUGUAGAAGGCUGUCCAUACC | – | – | 8.57 nM | 36.8 nM |
| UGUAUGGACAGAGGAUAUGCCGAUAGGCUCUACUAUCGAAGAAUCCUCACAUGAGGAUCACCCAUGUAGAAGGCUGUCCAUACU | – | – | 18.1 nM | 41.3 nM |
| UGUCAGUAACAAGGAUAUUGGAGUUAAUGGCUACGAGAAGGUGUUACAUGAGGAUCACCCAUGUCCUCGCCUGUAGCAAGGACA | – | – | 87.2 nM | 567 nM |
| UGUCAUAUAUAGAAGGGUAGUAGGGAUUUACAUGAGGAUCACCCAUGUAUUAUAGGAUAUGUGUAUAGUUUUUAUUCAAGUUUA | – | – | 24.7 nM | 18.8 nM |
| UGUCAUUUACAGAAGGGUAGUUGGGUUAUACAUGAGGAUCACCCAUGUUAUACAGGAUAUGUGUAAAGUUAUUAUUAAAGUACA | – | – | 30.1 nM | 36 nM |
| UGUCCAUAGCAGAAGGACAUAAAUUUCCAUGAAAACAUGAGGAUCACCCAUGUAGGAUAUGCUAUGGACUAAGAGCGAAAGCUC | – | – | 5.21 nM | 10.3 nM |
| UGUCCUUGAGGCUCGGACGUGUCGCCAGAAGGCAAUUUCUGACAUGAGGAUCACCCAUGUCCAAUUGAGGAUAUGGCUGCGAAG | 27.2 nM | 7.52 nM | – | – |
| UGUCGGAGCAGAGGAUAUACAUGAGGAUCACCCAUGUAAUAAAGUGAAGCCUGGAAACAGGCAAUGUAGAAGGCUGCUCCGAUA | – | – | 12 nM | 88.6 nM |
| UGUCGGAGCAGAGGAUAUACAUGAGGAUCACCCAUGUAAUAAAUCCAAGCCUGGAAACAGGCAAUGUAGAAGGCUGCUCCGACA | – | – | 16.8 nM | 80.2 nM |
| UGUCGGAGCAGAGGAUAUUACAUGAGGAUCACCCAUGUAUGAACCAAUAGCUAGAAACAGCAAUGUAAGAAGGCUGCUCCGACA | – | – | 8.97 nM | 113 nM |
| UGUCGGAGCAGAGGAUAUUACAUGAGGAUCACCCAUGUAUGAACCAAUAGCUGCAAACAGCAAUGUAAGAAGGCUGCUCCGACA | – | – | 12.4 nM | 162 nM |
| UGUCGGAGCAGAGGAUAUUACAUGAGGAUCACCCAUGUAUGAACCAAUAGCUGGAAACCGCAAUGUAAGAAGGCUGCUCCGACA | – | – | 104 nM | 374 nM |
| UGUCGGAGCAGAGGAUAUUACAUGAGGAUCACCCAUGUAUGAACCAAUAGCUUGAAACAGCAAUGUAAGAAGGCUGCUCCGACA | – | – | 7.66 nM | 84.2 nM |
| UGUCGGAGCAGAGGAUAUUACAUGAGGAUCACCCAUGUGUGAACCAAUAGCUGGAAACAGCAAUGUAAGAAGGCUGCUCCGACA | – | – | 58.4 nM | 29.2 nM |
| UGUCUGAUCUAAUAACAUGAGGAUCACCCAUGUGUUCACAACUAGGAUAUCGAUUGUUAAGAAAUCGAGAAGGAGUAUACAUUA | – | – | 44.8 nM | 50.8 nM |

| Sequence | apparent Kd [1] | apparent Kd [2] | apparent Kd [3] | apparent Kd [4] |
| --- | --- | --- | --- | --- |
| UGUGCCGGAUCAGGAUAUCCACAGCGGCAAUCACAUGAGGAUCACCCAUGUGGAGAAGGGAUUCGCGAAUUAAUAUCUCGAUAA | – | – | 33.5 nM | 56.6 nM |
| UGUGCCUCGAGAGGAUAUAACAUGAGGAUCACCCAUGUAACAGAGGUGGAAACACCUCUGAAAUGUUAGAAGGCUCGAGGCACA | – | – | 46.6 nM | 57 nM |
| UGUGCGUAUGUGAGGAUAUGCUGGUCCUUGGCUCGGCAGAAGGCACAUGAGGAUCACCCAUGUGGUGUCGUACG | – | – | 75.5 nM | 199 nM |
| UGUGUCUGUAGAGGAUAUCCGGGCGUUCGGCUAGGAGAAGGCUGCAACACAUGAGGAUCACCCAUGUAGGUUGUGUCUCUCUAC | – | – | 5.05 nM | 8.48 nM |
| UGUGUGAGACAGGAUAUGCCAGAUGUAUUACUGGUAGAAGGGUCUACAUGAGGAUCACCCAUGUGGCCGGCCGG | – | – | 27.1 nM | 61.8 nM |
| UGUGUGUGGGCAGGAUAUACAUGAAUAUAUAUGAUGUAGUAUGAUGUAACAUGAGGAUCACCCAUGUAGAAGGGCCGGUGUAUG | – | – | 122 nM | 140 nM |
| UGUUAUAGAGGAUAUGCGUGAAUAUAGAUUCAUGGAAAUUUACAUGAGGAUCACCCAUGUAGAAGGCUGUGAUU | – | – | 14.4 nM | 15.3 nM |
| UGUUCUAUGUAGAAGGCCCAUAUCUGUUCUUAGGGAGGAUAUACAUGAGGAUCACCCAUGUGUAGAGCUGGUGGACUGGUCAGC | – | – | 15.4 nM | 35.5 nM |
| UGUUGGAGCGAGAAGGGACGAUGGGAAGCUGUAAGCUGGCACUGUAGACAUGAGGAUCACCCAUGUCAGGAUAUUGCCGAACUA | – | – | 5.98 nM | 10.2 nM |
| UGUUGUAUUACAGGAUAUCUAGUAUAUUUAUUUAGAGAAGGGUAUUCACAUGAGGAUCACCCAUGUAUAUACGAGGAAGUUGUG | 41.1 nM | 40.2 nM | – | – |
| UGUUGUAUUACAGGAUAUCUAGUAUUUUUACUUAGAGAAGGGUAUUCACAUGAGGAUCACCCAUGUAUAUACGAGGAAGUUGUG | 28.8 nM | 29.8 nM | – | – |
| UGUUGUAUUACAGGAUAUCUAUGAUUUUUUUUUAGAGAAGGGUAUUCACAUGAGGAUCACCCAUGUAUAUACGAGGAAGUUGUG | 51.4 nM | 62 nM | – | – |
| UGUUGUAUUACAGGAUAUCUAUGGUUUUUAUUUAGAGAAGGGUAUUCACAUGAGGAUCACCCAUGUAUAUACGAGGAAGUUGUG | 57.5 nM | 63.7 nM | – | – |
| UGUUGUAUUACAGGAUAUCUAUGUUUUUUAUUUAGAGAAGGGUAUUCACAUGAGGAUCACCCAUGUAUAUACGAGGAAGUUGUG | 49 nM | 49 nM | – | – |
| UGUUGUAUUACAGGAUAUCUAUUAUAUUUAUUUAGAGAAGGGUAUUCACAUGAGGAUCACCCAUGUAUAUACGAGGAAGUUGUG | 49.6 nM | 55.1 nM | – | – |
| UGUUGUAUUACAGGAUAUCUAUUAUUUAUAUUUAGAGAAGGGUAUUCACAUGAGGAUCACCCAUGUAUAUACGAGGAAGUUGUG | 52.1 nM | 54 nM | – | – |
| UGUUGUAUUACAGGAUAUCUAUUAUUUUUAUGUAGAGAAGGGUAUUCACAUGAGGAUCACCCAUGUAUAUACGAGGAAGUUGUG | 44.1 nM | 45.5 nM | – | – |
| UGUUGUUCAGGAUAUGGUGUGUUAUACAUGAGGAUCACCCAUGUGGGUCCUGGUUUGGCCUCAGAAGGGAAUGUUG | – | – | 750 nM | 537 nM |
| UUAAACGGAGGAUAUACAUUUUUUUUAUUAUCCUCAUUAAAACAUGAGGAUCACCCAUGUAGAAGGCCGAAAUU | – | – | 79.6 nM | 292 nM |
| UUAAAUCAUGUAGGAUAUCCGAUGCGAAGCGUUGGAGAAGGACAUGAGGAUCACCCAUGUUCUAGCGUCUGAGUACAGAUGCAA | – | – | 30.6 nM | 140 nM |
| UUAAAUCAUGUAGGAUAUGCAUGGCGAAGCUACGCAGAAGGACAUGAGGAUCACCCAUGUGCUAGCGACAGAGAACUGUUGCAA | – | – | 56.9 nM | 311 nM |
| UUAAAUCAUGUAGGAUAUGCAUGGCGAAGCUACGCAGAAGGACAUGAGGAUCACCCAUGUGCUAGCUACCGAGUUCGGUGGCAA | – | – | 71.3 nM | 283 nM |
| UUAAAUCAUGUAGGAUAUGCAUGGCGAAGCUACGCAGAAGGACAUGAGGAUCACCCAUGUUAGAGCUACCGAGUUCGGUGGCAA | – | – | 112 nM | 210 nM |
| UUAAAUCAUGUAGGAUAUGCAUGGCGAAGCUACGCAGAAGGACAUGAGGAUCACCCAUGUUCUAGCGUCUCAGUAGAGAUGCAA | – | – | 18.4 nM | 63.3 nM |
| UUAACAUGAGGAUCACCCAUGUAUAGAUUGUUUAUUAGAAGUGAGGAUAUAUAUAAAAUUAGGUAGUAGAAGGCACUGGGUUUU | 30.5 nM | 31.9 nM | – | – |
| UUAAUAAUACAAGGAUAUCAAUUGUUCUUAAGACAUACAUGAGGAUCACCCAUGUUAAUAUAUGUUGAGAAGGUGUAUUUUCAG | 35.7 nM | 26.7 nM | – | – |
| UUAAUAGUAGGAUAUACAUGAGGAUCACCCAUGUAGCAACUACACAAAGGAACCUGAUGUAGAAGGACUCCCAA | – | – | 14.4 nM | 14.5 nM |
